Data as given in ChEMBL document CHEMBL4732054, “Extension of furopyrimidine nucleosides with 5-alkynyl substituent: Synthesis, high fluorescence, and antiviral effect in the absence of free ribose hydroxyl groups” (Eur J Med Chem, 2021).

What was measured:
Human alphaherpesvirus 3 [1] = experiment: Antiviral activity against thymidine kinase positive Varicella zoster virus OKA infected in human HEL cells assessed as reduction in virus-induced cytopathogenic effect measured after 3 days coulter counter method; format: functional, organism-based; details: Human alphaherpesvirus 3, OKA, 72 h
Human alphaherpesvirus 3 [2] = experiment: Antiviral activity against thymidine kinase deficient Varicella zoster virus 07-1 infected in human HEL cells assessed as reduction in virus-induced cytopathogenic effect measured after 3 days coulter counter method; format: functional, organism-based; details: Human alphaherpesvirus 3, 07-1, HEL, 72 h
[3] = Cytotoxicity against human HEL cells assessed as concentration required to cause visible alteration in cell morphology incubated for 3 days by coulter counter method; format: cell-based; details: time 3 day
Method in brief: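 MCC scored by microscopy in confluent HEL cell cultures as the lowest compound concentration that causes a visible change in cell morphology.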

HEL = experiment: Cytotoxicity against human HEL cells assessed as reduction in cell growth incubated for 3 days by coulter counter method; format: cell-based; details: 72 h, time 3 day
Method in brief: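 HEL cells were seeded at 5 × 10^3 cells/well and allowed to grow for 24 h. Medium containing varying compound concentrations was then added, and cells were incubated 3 days at 37 °C. Cell number was counted with a Coulter counter.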

[4] = Selectivity index, ratio of CC50 for human HEL cells to EC50 for thymidine kinase positive Varicella zoster virus OKA infected in human HEL cells; format: toxicity, cell-based; details: read-out: Ratio CC50/EC50
Method in brief: (§1)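 VZV plaque reduction in confluent HEL cells: 20 PFU input, 1–2 h adsorption, then unbound virus removed and cells given varying compound concentrations in duplicate. EC50 is the concentration halving plaque number. […] SI = CC50/EC50.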

[5] = Selectivity ratio of EC50 for thymidine kinase deficient Varicella zoster virus 07-1 infected in human HEL cells to EC50 for thymidine kinase positive Varicella zoster virus OKA infected in human HEL cells; format: functional
[6] = Selectivity index, ratio of CC50 for human HEL cells to EC50 for thymidine kinase deficient Varicella zoster virus 07-1 infected in human HEL cells; format: toxicity, cell-based; details: read-out: Ratio CC50/EC50; method in brief: as §1

SMILES | EC50 (Human alphaherpesvirus 3 [1]) | EC50 (Human alphaherpesvirus 3 [2]) | MCC at 72 h [3] | CC50 (HEL) | selectivity ratio [4] | Ratio EC50 [5] | selectivity ratio [6]
CCCCCc1ccc(-c2oc3nc(=O)n([C@H]4C[C@H](OC(C)=O)[C@@H](COC(C)=O)O4)cc3c2C#CCCO)cc1 | 4.02 µM | 13 µM | 100 µM | 2.66 µM | ≤ 1 | – | –
CCCCCc1ccc(C#Cc2c(-c3ccc(C)cc3)oc3nc(=O)n([C@H]4C[C@H](OC(C)=O)[C@@H](COC(C)=O)O4)cc23)cc1 | > 4 µM | > 4 µM | 20 µM | – | – | – | –
CC(=O)OCC#Cc1c(-c2ccc(C)cc2)oc2nc(=O)n([C@H]3C[C@H](OC(C)=O)[C@@H](COC(C)=O)O3)cc12 | > 100 µM | 100 µM | > 100 µM | – | – | – | –
CCCCCc1ccc(-c2oc3nc(=O)n([C@H]4C[C@H](OC(C)=O)[C@@H](COC(C)=O)O4)cc3c2C#Cc2ccc(C)cc2)cc1 | 7.61 µM | > 20 µM | 100 µM | – | – | – | –
CC(=O)OC[C@H]1O[C@@H](n2cc3c(C#CCO)c(-c4ccc(C)cc4)oc3nc2=O)C[C@@H]1OC(C)=O | 66.9 µM | > 100 µM | > 100 µM | – | – | – | –
CC(=O)OC[C@H]1O[C@@H](n2cc3c(C#CC4(O)c5ccccc5-c5ccccc54)c(-c4ccc(C)cc4)oc3nc2=O)C[C@@H]1OC(C)=O | 1.3 µM | 7.61 µM | 100 µM | 2.36 µM | ≤ 1 | – | –
CC(=O)OC[C@H]1O[C@@H](n2cc3c(C#CCCO)c(-c4ccc(C)cc4)oc3nc2=O)C[C@@H]1OC(C)=O | 76.5 µM | > 100 µM | > 100 µM | – | – | – | –
COCC#Cc1c(-c2ccc(C)cc2)oc2nc(=O)n([C@H]3C[C@H](OC(C)=O)[C@@H](COC(C)=O)O3)cc12 | 20 µM | 44.7 µM | > 100 µM | – | – | – | –
CC(=O)OC[C@H]1O[C@@H](n2cc3c(C#Cc4ccc(C)cc4)c(-c4ccc(C)cc4)oc3nc2=O)C[C@@H]1OC(C)=O | 6.84 µM | 10.9 µM | 60 µM | 8.77 µM | ≤ 1 | – | –
CC(=O)OC[C@H]1O[C@@H](n2cc3c(C#CCCCCn4c5ccccc5c5ccccc54)c(-c4ccc(C)cc4)oc3nc2=O)C[C@@H]1OC(C)=O | 7.23 µM | 13.2 µM | 100 µM | 6.22 µM | ≤ 1 | – | –
CCCCCc1ccc(C#Cc2c(-c3ccc(CCCCC)cc3)oc3nc(=O)n([C@H]4C[C@H](OC(C)=O)[C@@H](COC(C)=O)O4)cc23)cc1 | 1.5 µM | 8.94 µM | 100 µM | > 100 µM | 67 | 6 | 11
CCCCCc1ccc(-c2oc3nc(=O)n([C@H]4C[C@H](OC(C)=O)[C@@H](COC(C)=O)O4)cc3c2C#CCO)cc1 | 7.56 µM | 13 µM | 100 µM | 3.8 µM | ≤ 1 | – | –
CC(=O)OC[C@H]1O[C@@H](n2cc3c(C#CCCN4C(=O)c5ccccc5C4=O)c(-c4ccc(C)cc4)oc3nc2=O)C[C@@H]1OC(C)=O | 31 µM | 38.1 µM | 100 µM | – | – | – | –
Nc1nc2c(ncn2COCCO)c(=O)[nH]1 [ACYCLOVIR] | – | – | > 440 µM | > 300 µM | – | – | –
O=c1[nH]c(=O)n([C@H]2C[C@H](O)[C@@H](CO)O2)cc1/C=C/Br [BRIVUDINE] | – | 12 µM | > 300 µM | > 300 µM | – | – | –
